Source: ChEMBL document CHEMBL3774321, “Systematic diversification of benzylidene heterocycles yields novel inhibitor scaffolds selective for Dyrk1A, Clk1 and CK2” (Eur J Med Chem, 2016)

Columns and labels:
[1] = target: Dual specificity tyrosine-phosphorylation-regulated kinase 1B (Homo sapiens, UniProt Q9Y463); test: Inhibition of full length recombinant human GST-tagged DYRK1B expressed in insect cells using KKISGRLSPIMTEQ-NH2 as substrate incubated for 15 mins in presence of [gamma-32P]ATP
[2] = target: T1, Dual specificity tyrosine-phosphorylation-regulated kinase 2 (Homo sapiens, UniProt Q92630); test: Inhibition of recombinant human N-terminal GST-tagged DYRK2 expressed in Escherichia coli BL21(DE3) cells using KKISGRLSPIMTEQ-NH2 as substrate incubated for 15 mins in presence of [gamma-32P]ATP
T1 sequence (Q92630 whole entry): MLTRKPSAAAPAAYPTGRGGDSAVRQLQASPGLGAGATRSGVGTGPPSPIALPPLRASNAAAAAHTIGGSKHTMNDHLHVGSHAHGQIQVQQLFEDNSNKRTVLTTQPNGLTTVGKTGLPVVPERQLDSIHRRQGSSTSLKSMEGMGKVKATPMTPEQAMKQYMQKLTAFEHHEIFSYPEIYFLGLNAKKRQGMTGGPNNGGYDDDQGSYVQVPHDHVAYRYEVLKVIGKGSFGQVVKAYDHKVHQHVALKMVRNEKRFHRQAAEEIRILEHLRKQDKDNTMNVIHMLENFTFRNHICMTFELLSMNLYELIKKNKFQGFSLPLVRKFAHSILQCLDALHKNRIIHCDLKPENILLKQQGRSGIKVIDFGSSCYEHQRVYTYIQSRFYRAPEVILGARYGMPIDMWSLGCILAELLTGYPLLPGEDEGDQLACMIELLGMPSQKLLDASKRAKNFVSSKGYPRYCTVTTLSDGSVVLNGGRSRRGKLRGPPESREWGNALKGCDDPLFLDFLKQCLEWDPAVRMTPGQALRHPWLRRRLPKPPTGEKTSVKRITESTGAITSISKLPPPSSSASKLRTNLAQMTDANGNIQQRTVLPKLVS
Procedure, shortened: (§1)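 Purified recombinant kinase with 100 µM ATP. IC50 values are averages of at least two independent determinations.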

Casein kinase II [3] = target: Casein kinase II (Homo sapiens, UniProt P19784+P67870+P68400); test: (§2) Inhibition of CK2 (unknown origin) using RRRDDDSDDD-NH2 as susbtrate incubated for 15 mins in presence of [gamma-32P]ATP; type: protein-complex assay
[4] = target: Epidermal growth factor receptor (Homo sapiens, UniProt P00533); test: Inhibition of EGFR (unknown origin) incubated for 15 mins in presence of [gamma-32P]ATP
Procedure, shortened: (§3)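 Purified recombinant kinase assayed with 100 μM ATP. Values averaged from at least two independent determinations.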

[5] = target: T2, Dual specificity tyrosine-phosphorylation-regulated kinase 1A (Homo sapiens, UniProt Q13627); test: Inhibition of recombinant human N-terminal His6-tagged DYRK1A catalytic domain expressed in Escherichia coli BL21(DE3) cells using KKISGRLSPIMTEQ-NH2 as substrate incubated for 15 mins in presence of [gamma-32P]ATP
[6] = target: Dual specificity protein kinase CLK1 (Homo sapiens, UniProt P49759); test: Inhibition of recombinant human GST-tagged CLK1 catalytic domain (129 to 484 residues) expressed in Escherichia coli using GRSRSRSRSRSRSRSR as substrate incubated for 15 mins in presence of [gamma-32P]ATP; procedure, shortened: as §1
[7] = target: Protein kinase C beta type (Homo sapiens, UniProt P05771); test: Inhibition of PKCbeta (unknown origin) incubated for 15 mins in presence of [gamma-32P]ATP; procedure, shortened: as §3
[8] = Half life in rat plasma at 1 uM by LC-MS/MS analysis; type: ADME, cell-free
Procedure, shortened: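 Pooled heparinized rat plasma incubated with 1 μM compound at 37 °C, sampled at 0, 5, 15, 30, 60 and 120 min. Reaction stopped with 5 volumes cold acetonitrile containing internal standard. Remaining compound quantified by LC-MS/MS. Half-life given as mean of two experiments.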

[9] = target: T2, Dual specificity tyrosine-phosphorylation-regulated kinase 1A; test: Inhibition of tetracycline-inducible EGFP-DYRK1A (unknown origin) expressed in HEK293 cells coexpressing full length human EGFP-tau protein assessed as reduction in tau-Thr212 phosphorylation incubated overnight by immunoblotting assay
[10] = Growth inhibition of human U87MG cells after 4 days by MTT assay; type: functional, cell-based, U-87MG ATCC; details: U-87 MG, 96 h
[11] = Dissociation constant, pKa of compound; type: physicochemical
Plasma = test: Metabolic stability in rat plasma assessed as drug degradation at 1 uM after 120 mins by LC-MS/MS analysis; type: ADME, cell-free; details: 2 h
Procedure, shortened: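 Compound (1 µM) in pooled heparinised rat plasma at 37 °C, sampled at 0, 5, 15, 30, 60 and 120 min. Reaction stopped with 5 volumes of cold acetonitrile containing internal standard. Remaining compound was measured by LC-MS/MS; means of two experiments.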

Casein kinase II [12] = target: Casein kinase II (Homo sapiens, UniProt P67870+P68400+P19784); test: as §2; type: protein-complex assay
Sequence of Casein kinase II (Homo sapiens, UniProt P67870+P68400+P19784) (P67870 whole entry): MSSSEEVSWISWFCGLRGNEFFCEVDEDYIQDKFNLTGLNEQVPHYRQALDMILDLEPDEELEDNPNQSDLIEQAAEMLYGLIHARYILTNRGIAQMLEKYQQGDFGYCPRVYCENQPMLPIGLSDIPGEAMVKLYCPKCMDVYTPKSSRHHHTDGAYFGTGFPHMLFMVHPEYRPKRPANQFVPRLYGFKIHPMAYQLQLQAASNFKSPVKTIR
Sequence of Casein kinase II (Homo sapiens, UniProt P67870+P68400+P19784) (P68400 whole entry): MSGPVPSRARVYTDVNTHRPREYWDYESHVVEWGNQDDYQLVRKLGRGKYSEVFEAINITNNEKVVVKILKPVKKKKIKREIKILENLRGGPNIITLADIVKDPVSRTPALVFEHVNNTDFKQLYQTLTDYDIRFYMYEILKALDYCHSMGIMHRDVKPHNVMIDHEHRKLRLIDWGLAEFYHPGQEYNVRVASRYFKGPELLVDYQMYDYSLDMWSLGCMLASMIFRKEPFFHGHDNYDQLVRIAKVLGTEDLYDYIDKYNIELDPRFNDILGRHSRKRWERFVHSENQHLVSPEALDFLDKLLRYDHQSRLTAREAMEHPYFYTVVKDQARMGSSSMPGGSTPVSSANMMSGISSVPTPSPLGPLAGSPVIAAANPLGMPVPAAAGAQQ
Sequence of Casein kinase II (Homo sapiens, UniProt P67870+P68400+P19784) (P19784 whole entry): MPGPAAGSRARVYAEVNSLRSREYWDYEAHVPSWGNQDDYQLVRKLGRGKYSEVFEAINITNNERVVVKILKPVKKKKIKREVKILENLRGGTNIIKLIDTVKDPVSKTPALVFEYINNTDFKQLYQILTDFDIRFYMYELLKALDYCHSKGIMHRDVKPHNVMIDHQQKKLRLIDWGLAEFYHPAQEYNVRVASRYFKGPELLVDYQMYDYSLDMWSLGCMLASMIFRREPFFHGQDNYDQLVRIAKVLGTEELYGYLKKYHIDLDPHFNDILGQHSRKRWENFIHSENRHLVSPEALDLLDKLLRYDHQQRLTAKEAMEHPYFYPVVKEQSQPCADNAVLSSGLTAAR

Sequence of Epidermal growth factor receptor (P00533 whole entry): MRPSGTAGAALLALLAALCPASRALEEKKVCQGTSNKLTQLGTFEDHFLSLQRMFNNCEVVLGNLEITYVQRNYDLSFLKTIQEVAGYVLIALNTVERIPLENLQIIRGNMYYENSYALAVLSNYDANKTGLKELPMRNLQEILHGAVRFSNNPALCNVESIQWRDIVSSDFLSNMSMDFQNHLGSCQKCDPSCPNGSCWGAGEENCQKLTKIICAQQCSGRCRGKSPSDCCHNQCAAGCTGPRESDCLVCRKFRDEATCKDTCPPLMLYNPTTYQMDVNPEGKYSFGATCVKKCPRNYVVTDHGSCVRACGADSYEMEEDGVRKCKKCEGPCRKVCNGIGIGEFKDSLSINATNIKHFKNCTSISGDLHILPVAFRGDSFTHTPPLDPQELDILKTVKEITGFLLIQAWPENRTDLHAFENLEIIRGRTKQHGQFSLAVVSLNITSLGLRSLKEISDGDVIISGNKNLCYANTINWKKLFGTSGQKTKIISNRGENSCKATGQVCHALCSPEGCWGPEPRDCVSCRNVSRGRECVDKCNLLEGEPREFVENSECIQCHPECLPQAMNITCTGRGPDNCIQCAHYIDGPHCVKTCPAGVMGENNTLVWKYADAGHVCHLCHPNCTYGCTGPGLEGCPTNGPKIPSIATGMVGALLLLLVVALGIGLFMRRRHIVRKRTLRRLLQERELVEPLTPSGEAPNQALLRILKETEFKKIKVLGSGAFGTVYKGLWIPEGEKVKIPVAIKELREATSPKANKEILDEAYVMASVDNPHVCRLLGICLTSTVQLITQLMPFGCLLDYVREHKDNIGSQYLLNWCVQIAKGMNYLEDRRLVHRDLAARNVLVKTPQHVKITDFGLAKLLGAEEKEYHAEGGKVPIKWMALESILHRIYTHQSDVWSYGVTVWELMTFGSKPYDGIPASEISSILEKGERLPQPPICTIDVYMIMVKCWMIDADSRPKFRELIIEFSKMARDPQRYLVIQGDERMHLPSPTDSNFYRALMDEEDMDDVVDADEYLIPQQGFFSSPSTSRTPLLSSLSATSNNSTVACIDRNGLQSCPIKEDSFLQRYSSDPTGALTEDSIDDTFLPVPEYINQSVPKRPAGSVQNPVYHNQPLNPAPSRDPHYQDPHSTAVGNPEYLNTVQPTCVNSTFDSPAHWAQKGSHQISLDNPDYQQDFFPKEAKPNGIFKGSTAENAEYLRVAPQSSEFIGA
Sequence of Protein kinase C beta type (P05771 whole entry): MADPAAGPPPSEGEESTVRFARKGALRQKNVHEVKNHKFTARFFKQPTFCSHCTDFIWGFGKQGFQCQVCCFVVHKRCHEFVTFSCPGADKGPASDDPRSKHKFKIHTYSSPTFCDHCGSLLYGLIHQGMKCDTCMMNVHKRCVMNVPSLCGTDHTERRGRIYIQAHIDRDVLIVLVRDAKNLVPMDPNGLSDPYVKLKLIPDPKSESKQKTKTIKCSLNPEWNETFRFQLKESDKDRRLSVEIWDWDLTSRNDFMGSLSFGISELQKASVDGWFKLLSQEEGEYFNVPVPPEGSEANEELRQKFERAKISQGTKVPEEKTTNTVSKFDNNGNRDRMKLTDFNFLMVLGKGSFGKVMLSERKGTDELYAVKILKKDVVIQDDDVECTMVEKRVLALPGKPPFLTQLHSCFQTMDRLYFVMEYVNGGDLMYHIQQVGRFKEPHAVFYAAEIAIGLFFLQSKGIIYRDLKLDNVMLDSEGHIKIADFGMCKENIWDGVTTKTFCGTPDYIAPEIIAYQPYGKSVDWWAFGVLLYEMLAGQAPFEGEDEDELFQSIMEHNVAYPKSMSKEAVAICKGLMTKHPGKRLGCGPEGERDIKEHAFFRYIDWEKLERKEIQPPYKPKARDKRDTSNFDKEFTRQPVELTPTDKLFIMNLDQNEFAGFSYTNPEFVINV
Sequence of Casein kinase II (Homo sapiens, UniProt P19784+P67870+P68400) (P67870 whole entry): as the sequence (P67870 whole entry) above
Sequence of Casein kinase II (Homo sapiens, UniProt P19784+P67870+P68400) (P68400 whole entry): as the sequence (P68400 whole entry) above
Sequence of Casein kinase II (Homo sapiens, UniProt P19784+P67870+P68400) (P19784 whole entry): as the sequence (P19784 whole entry) above
Sequence of Dual specificity protein kinase CLK1 (P49759 whole entry, the tested form may be a part): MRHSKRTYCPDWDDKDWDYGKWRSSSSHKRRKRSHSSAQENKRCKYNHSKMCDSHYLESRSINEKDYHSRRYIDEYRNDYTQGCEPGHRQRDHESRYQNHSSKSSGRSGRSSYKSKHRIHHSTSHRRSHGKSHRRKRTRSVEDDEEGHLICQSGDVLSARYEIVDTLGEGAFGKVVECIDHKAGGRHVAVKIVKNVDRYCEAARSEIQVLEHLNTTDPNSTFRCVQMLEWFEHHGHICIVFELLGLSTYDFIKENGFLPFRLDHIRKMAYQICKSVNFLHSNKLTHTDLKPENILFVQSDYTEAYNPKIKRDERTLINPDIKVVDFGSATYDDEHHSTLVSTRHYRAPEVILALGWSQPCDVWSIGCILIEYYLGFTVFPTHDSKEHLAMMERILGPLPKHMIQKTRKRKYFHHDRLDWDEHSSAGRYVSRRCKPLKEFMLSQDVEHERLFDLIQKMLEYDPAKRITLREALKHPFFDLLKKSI
Sequence of Dual specificity tyrosine-phosphorylation-regulated kinase 1B (Q9Y463 whole entry): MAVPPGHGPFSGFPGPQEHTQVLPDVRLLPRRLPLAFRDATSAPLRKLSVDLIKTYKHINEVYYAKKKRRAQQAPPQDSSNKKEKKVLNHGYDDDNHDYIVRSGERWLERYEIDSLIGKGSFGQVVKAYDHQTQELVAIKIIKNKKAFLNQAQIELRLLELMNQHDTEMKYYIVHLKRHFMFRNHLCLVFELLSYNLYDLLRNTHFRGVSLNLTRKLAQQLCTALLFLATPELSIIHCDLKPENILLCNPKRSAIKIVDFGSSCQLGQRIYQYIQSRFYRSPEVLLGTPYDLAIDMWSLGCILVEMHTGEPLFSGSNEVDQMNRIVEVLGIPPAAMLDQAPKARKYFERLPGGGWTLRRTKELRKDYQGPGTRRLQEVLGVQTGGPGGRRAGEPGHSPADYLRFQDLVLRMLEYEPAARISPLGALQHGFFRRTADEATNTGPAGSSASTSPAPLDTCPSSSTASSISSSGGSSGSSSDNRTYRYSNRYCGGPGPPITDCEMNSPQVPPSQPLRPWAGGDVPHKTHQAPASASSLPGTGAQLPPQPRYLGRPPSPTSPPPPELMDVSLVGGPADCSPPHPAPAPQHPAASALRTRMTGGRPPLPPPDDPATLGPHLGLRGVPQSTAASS

Work on `CC1C/C(=C\c2ccc3ncsc3c2)C(=O)O1` (stereo not drawn) yielded an IC50 [1] of 1.68 µM, an IC50 ([2]; read-out: IC50) of over 10 µM and an IC50 (Casein kinase II [3]) of over 10 µM. For the same molecule, the IC50 ([4]; read-out: IC50) was over 10 µM, the IC50 [5] was 1.08 µM and the IC50 [6] was 0.17 µM. The IC50 [7] was “Not Active”.
`CCOC(=O)[C@H](Cc1ccccc1)NC(C)=O` gave a half-life at 1 µM [8] of under 0.0833 h.
Work on `O=C1OCC/C1=C\c1ccc2c(c1)OCO2` yielded an IC50 [1] of 2.63 µM, an IC50 ([2]; read-out: IC50) of 0.99 µM and an IC50 (Casein kinase II [3]) of over 10 µM. The IC50 ([4]; read-out: IC50) was over 10 µM, the IC50 [5] was 0.6 µM and the IC50 [6] was over 10 µM. The IC50 [7] was “Not Active”.
`O=C1NC(=O)/C(=C/c2ccc3nccnc3c2)S1` showed an IC50 [9] of 1.6 µM, an IC50 [1] of 0.08 µM and an IC50 ([2]; read-out: IC50) of 0.1 µM. For the same molecule, the IC50 (Casein kinase II [3]) was 0.02 µM, the IC50 ([4]; read-out: IC50) was over 10 µM and the IC50 [5] was 0.03 µM. For the same molecule, the IC50 [10] was 0.32 µM, the IC50 [6] was 0.07 µM and the IC50 [7] was “Not Active”.
`O=C1OCC/C1=C\c1ccc2c(c1)OCCO2` showed an IC50 [1] of 4.29 µM, an IC50 ([2]; read-out: IC50) of 2.04 µM and an IC50 (Casein kinase II [3]) of over 10 µM. For the same molecule, the IC50 ([4]; read-out: IC50) was over 10 µM, the IC50 [5] was 0.88 µM and the IC50 [6] was over 10 µM. For the same molecule, the IC50 [7] was “Not Active”.
`COc1ccc([C@@H]2Sc3ccccc3N(CCN(C)C)C(=O)[C@@H]2OC(C)=O)cc1` [DILTIAZEM] showed a half-life at 1 µM [8] of 2.08 h.
In the case of `COc1ccc(/C=C2/SC(=S)NC2=O)cc1`, the IC50 [1] is reported as 1.5 µM, the IC50 ([2]; read-out: IC50) is reported as over 10 µM and the IC50 (Casein kinase II [3]) is reported as 0.22 µM. The IC50 [4] was “Not Active”, the IC50 [5] was 0.25 µM and the IC50 [10] was 9.5 µM. The pKa [11] was 5.8, the IC50 [6] was 5.7 µM and the IC50 [7] was “Not Active”.
Molecule `O=C1NC(=S)S/C1=C\c1ccc2c(c1)CCO2` has an IC50 [1] of 0.3 µM, an IC50 ([2]; read-out: IC50) of 1 µM and an IC50 (Casein kinase II [3]) of 0.1 µM. The IC50 ([4]; read-out: IC50) was over 10 µM, the IC50 [5] was 0.1 µM and the IC50 [10] was 5.6 µM. The IC50 [6] was 0.5 µM and the IC50 ([7]; read-out: IC50) was over 10 µM.
`COc1ccc(/C=C2\CCCOC2=O)cc1` showed an IC50 [1] of 5.8 µM, an IC50 ([2]; read-out: IC50) of over 10 µM and an IC50 (Casein kinase II [3]) of over 10 µM. For the same molecule, the IC50 [4] was “Not Active”, the IC50 [5] was 1.1 µM and the IC50 [6] was 7.52 µM. For the same molecule, the IC50 [7] was “Not Active”.
In the case of `O=C1OCC/C1=C\c1ccc2c(c1)CCO2`, the IC50 [1] is reported as 2.17 µM, the IC50 ([2]; read-out: IC50) is reported as 0.82 µM and the IC50 (Casein kinase II [3]) is reported as over 10 µM. The Stability (Plasma) was “Stable”, the IC50 ([4]; read-out: IC50) was over 10 µM and the IC50 [5] was 0.96 µM. For the same molecule, the IC50 [6] was over 10 µM, the half-life at 1 µM [8] was over 2 h and the IC50 [7] was “Not Active”.
With `COc1ccc2c(c1)[nH]c1c(C)nccc12` [HARMINE] the IC50 [10] was 7.2 µM.
With `O=C1OCC/C1=C\c1ccc2c(c1)CCCO2` the IC50 [1] was 6.7 µM, the IC50 ([2]; read-out: IC50) was over 10 µM and the IC50 (Casein kinase II [3]) was over 10 µM. The IC50 ([4]; read-out: IC50) was over 10 µM, the IC50 [5] was 0.93 µM and the IC50 [6] was 3.9 µM. For the same molecule, the IC50 [7] was “Not Active”.
`COc1ccc(/C=C2\CC(=O)NC2=O)cc1` gave an IC50 [5] of over 10 µM.
Work on `O=C1NC(=S)N/C1=C\c1ccc2ncsc2c1` yielded an IC50 [1] of 0.9 µM, an IC50 ([2]; read-out: IC50) of 1.5 µM and an IC50 (Casein kinase II [3]) of 2.4 µM. For the same molecule, the IC50 ([4]; read-out: IC50) was over 10 µM, the IC50 [5] was 0.7 µM and the IC50 [6] was 0.02 µM. It also gave an IC50 ([7]; read-out: IC50) of over 10 µM.
With `COc1ccc(/C=C2\CCOC2=O)cc1` the IC50 [1] was 3.8 µM, the IC50 ([2]; read-out: IC50) was over 10 µM and the IC50 (Casein kinase II [12]) was “Not Active”. The IC50 [4] was “Not Active”, the IC50 [5] was 1.81 µM and the IC50 [6] was over 10 µM. The IC50 [7] was “Not Active”.
`COc1ccc(/C=C2\NC(=O)SC2=O)cc1` showed an IC50 [1] of 5.2 µM, an IC50 ([2]; read-out: IC50) of 9.2 µM and an IC50 (Casein kinase II [3]) of 0.17 µM. The IC50 [4] was “Not Active”, the IC50 [5] was 1.3 µM and the IC50 [6] was 3.6 µM. The IC50 [7] was “Not Active”.
With `COc1ccc(/C=C2\CC(C)OC2=O)cc1` (stereo not drawn) the IC50 [1] was 10.5 µM, the IC50 [2] was “Not Active” and the IC50 (Casein kinase II [3]) was over 10 µM. The IC50 [5] was 1.2 µM, the IC50 [6] was 4.37 µM and the IC50 [7] was “Not Active”.
For `COc1ccc(/C=C2\NC(=O)NC2=O)cc1`, the IC50 [1] was over 10 µM, the IC50 [2] was “Not Active” and the IC50 (Casein kinase II [12]) was “Not Active”. For the same molecule, the IC50 [5] was 6.4 µM, the pKa [11] was 8.9 and the IC50 [6] was 10 µM. For the same molecule, the IC50 [7] was “Not Active”.
